According to ChEMBL document CHEMBL5316288, “Synthetic Strategies for Improving Solubility: Optimization of Novel Pyrazolo[1,5-a]pyrimidine CFTR Activator That Ameliorates Dry Eye Disease” (J Med Chem, 2023):
Values after ≈ are worked out from the molar mass of the structure shown. Active and inactive are the calls of the source. The rule behind the calls is not given here.

Assays:
[1] = molecular target: T1, Cystic fibrosis transmembrane conductance regulator (Homo sapiens, UniProt P13569); experiment: Activation of human wild-type CFTR stably expressed in CHO-K1 cells co-expressing halide sensors YFP-H148Q/I152L assessed as CFTR-mediated iodide influx incubated for 10 mins by YFP fluorescence quenching assay; assay type: cell-based
Target sequence in this assay (P13569 whole entry): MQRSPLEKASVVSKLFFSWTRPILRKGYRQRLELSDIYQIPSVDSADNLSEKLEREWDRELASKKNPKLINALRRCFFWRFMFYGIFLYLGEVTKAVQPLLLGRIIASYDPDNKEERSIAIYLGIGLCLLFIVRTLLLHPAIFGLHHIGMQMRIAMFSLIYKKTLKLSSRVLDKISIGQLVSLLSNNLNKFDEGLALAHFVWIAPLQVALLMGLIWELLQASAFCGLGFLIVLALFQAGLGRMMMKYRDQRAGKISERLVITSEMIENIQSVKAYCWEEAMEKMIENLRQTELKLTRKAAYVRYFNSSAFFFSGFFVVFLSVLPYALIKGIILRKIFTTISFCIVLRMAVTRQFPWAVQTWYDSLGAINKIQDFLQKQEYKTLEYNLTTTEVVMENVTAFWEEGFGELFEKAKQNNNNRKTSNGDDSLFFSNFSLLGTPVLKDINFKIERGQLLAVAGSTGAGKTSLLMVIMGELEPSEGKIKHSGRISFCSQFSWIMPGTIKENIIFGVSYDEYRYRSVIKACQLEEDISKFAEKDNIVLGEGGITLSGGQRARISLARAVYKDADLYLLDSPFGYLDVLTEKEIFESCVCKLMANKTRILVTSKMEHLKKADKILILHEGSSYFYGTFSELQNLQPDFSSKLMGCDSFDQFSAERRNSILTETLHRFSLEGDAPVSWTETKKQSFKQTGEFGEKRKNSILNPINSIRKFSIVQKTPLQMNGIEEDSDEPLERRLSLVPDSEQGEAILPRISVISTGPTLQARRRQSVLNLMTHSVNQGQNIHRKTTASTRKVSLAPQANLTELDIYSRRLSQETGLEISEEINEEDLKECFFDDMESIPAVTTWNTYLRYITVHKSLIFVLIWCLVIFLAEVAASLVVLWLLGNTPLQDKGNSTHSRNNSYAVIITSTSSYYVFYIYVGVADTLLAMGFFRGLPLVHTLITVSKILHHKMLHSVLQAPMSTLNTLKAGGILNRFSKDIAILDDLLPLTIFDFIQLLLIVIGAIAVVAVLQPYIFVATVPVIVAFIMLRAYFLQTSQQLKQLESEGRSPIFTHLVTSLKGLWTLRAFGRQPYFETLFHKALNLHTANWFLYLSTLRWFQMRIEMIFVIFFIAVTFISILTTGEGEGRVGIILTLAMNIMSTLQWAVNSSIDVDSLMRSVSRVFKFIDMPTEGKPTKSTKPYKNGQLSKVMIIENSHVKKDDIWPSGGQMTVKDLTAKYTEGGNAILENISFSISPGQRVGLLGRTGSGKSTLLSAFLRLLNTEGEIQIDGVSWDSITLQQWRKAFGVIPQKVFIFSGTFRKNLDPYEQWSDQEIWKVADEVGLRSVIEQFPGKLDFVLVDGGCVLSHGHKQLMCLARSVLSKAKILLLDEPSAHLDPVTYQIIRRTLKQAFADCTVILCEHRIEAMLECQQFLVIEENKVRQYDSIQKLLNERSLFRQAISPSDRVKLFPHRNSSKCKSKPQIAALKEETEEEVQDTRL

[2] = Solubility of compound in PBS at 7.5 at 0.5 mg/ml incubated for 90 mins by LC-MS/MS analysis; assay type: physicochemical
Procedure, shortened: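 Thermodynamic solubility: compound at 0.5 mg/mL in isotonic phosphate-buffered saline, pH 7.5, vortexed for 90 min. The solution was then filtered sequentially through 0.45, 1.2 and 5.0 μm filters. Concentration was measured by LC-MS/MS against a ≥6-point internal-standard calibration curve (weighted 1/x linear or quadratic) and back-calculated.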

Mus musculus [3] = species on record: Mus musculus; experiment: Amelioration ocular surface damage in scopolamine-induced dry eye in C57BL/6J mouse model assessed as recovery of tear volume at 0.3 %,TOP 3 times day for 10 days by phenol red thread test; assay type: functional, organism-based; settings: time 10.0 day
Procedure, shortened: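 In scopolamine-induced dry eye mice (0.5 mg/0.1 mL s.c. three times daily, 14 days), drops were given three times daily for 10 days. Scopolamine continued for the first 8 days. Tear volume was read with phenol red thread placed 15 s in the lateral canthus, wet length by caliper. Readings were taken before induction, after induction and after 10 days of drops; n = 5.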

Mus musculus [4] = species on record: Mus musculus; experiment: Amelioration ocular surface damage in scopolamine-induced dry eye in C57BL/6J mouse model assessed as decrease in TNF-alpha mRNA expression level in cornea at 0.3 %,TOP 3 times day for 10 days by RT-PCR analysis; assay type: functional, organism-based; settings: time 10.0 day
Procedure, shortened: (§1)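 Dry eye was induced by subcutaneous scopolamine hydrobromide 0.5 mg/0.1 mL three times daily for 14 days. Eye drops (vehicle, 0.3% diquafosol or test agent) followed three times daily for 10 days, with scopolamine continued for the first 8 days. Cornea and conjunctiva mRNA for MMP-2 and TNF-α was quantified by real-time PCR; n = 5.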

Mus musculus [5] = species on record: Mus musculus; experiment: Amelioration ocular surface damage in scopolamine-induced dry eye in C57BL/6J mouse model assessed as decrease in IL-17 mRNA expression level in conjunctiva at 0.3 %,TOP 3 times day for 10 days by RT-PCR analysis; assay type: functional, organism-based; settings: time 10.0 day
Procedure, shortened: (§2)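 Dry eye was induced with scopolamine hydrobromide 0.5 mg/0.1 mL given subcutaneously three times daily for 14 days. Eye drops were then applied to both eyes three times daily for 10 days, with scopolamine continued for the first 8 treatment days. The vehicle was 5% polyoxyl 35 castor oil in sodium phosphate buffer. Corneal and conjunctival IL-17 mRNA was measured by real-time PCR; mean ± S.E., n = 5.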

Mus musculus [6] = species on record: Mus musculus; experiment: Amelioration ocular surface damage in scopolamine-induced dry eye in C57BL/6J mouse model assessed as decrease in MMP-2 mRNA expression level in cornea at 0.3 %,TOP 3 times day for 10 days by RT-PCR analysis; assay type: functional, organism-based; settings: time 10.0 day; procedure, shortened: as §1
Mus musculus [7] = species on record: Mus musculus; experiment: Amelioration ocular surface damage in scopolamine-induced dry eye in C57BL/6J mouse model assessed as decrease in MMP-2 mRNA expression level in conjunctiva at 0.3 %,TOP 3 times day for 10 days by RT-PCR analysis; assay type: functional, organism-based; settings: time 10.0 day; procedure, shortened: as §1
Mus musculus [8] = species on record: Mus musculus; experiment: Amelioration ocular surface damage in scopolamine-induced dry eye in C57BL/6J mouse model assessed as decrease in TNF-alpha mRNA expression level in conjunctiva at 0.3 %,TOP 3 times day for 10 days by RT-PCR analysis; assay type: functional, organism-based; settings: time 10.0 day; procedure, shortened: as §1
Mus musculus [9] = species on record: Mus musculus; experiment: Amelioration ocular surface damage in scopolamine-induced dry eye in C57BL/6J mouse model assessed as decrease in IL-17 mRNA expression level in cornea at 0.3 %,TOP 3 times day for 10 days by RT-PCR analysis; assay type: functional, organism-based; settings: time 10.0 day; procedure, shortened: as §2
[10] = molecular target: T1, Cystic fibrosis transmembrane conductance regulator; experiment: Activation of human wild-type CFTR stably expressed in CHO-K1 cells assessed as increase in chloride current at holding potential 0 mV at 30 uM by whole-cell patch-clamp assay; settings: filed as activator
Target sequence in this assay (P13569 whole entry, looked up): as the sequence (P13569 whole entry) above

[11] = molecular target: T1, Cystic fibrosis transmembrane conductance regulator; experiment: Activation of human CFTR expressed in CHO-K1 cells assessed as increase in intracellular cAMP level at 10 uM incubated for 10 mins in presence of IBMX by Immunoassay; assay type: cell-based; settings: filed as activator
Target sequence in this assay (P13569 whole entry, looked up): as the sequence (P13569 whole entry) above

Mus musculus [12] = species on record: Mus musculus; experiment: Effect on tear secretion in C57BL/6J mouse assessed as maximum tear volume at 1 to 72 uM,TOP and measured after 3 hr by phenol red thread test; assay type: functional; settings: dose 1-72 µM
Procedure, shortened: (§3)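 Normal female C57BL/6J mice received 2.5 μL eye drops in both eyes, held for 30 s. Vehicle was 5% polyoxyl 35 castor oil in sodium phosphate buffer. Tear volume was read by phenol red thread placed 15 s in the lateral canthus, wet length by caliper. Readings were taken at 0 h (baseline) and at 1, 3 and 6 h post-dose; n = 6.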

Mus musculus [13] = species on record: Mus musculus; experiment: Effect on tear secretion in C57BL/6J mouse assessed as increase in tear volume at 1 to 72 uM,TOP and measured upto 6 hrs by phenol red thread test; assay type: functional; settings: dose 1-72 µM; procedure, shortened: as §3
[14] = molecular target: T1, Cystic fibrosis transmembrane conductance regulator; experiment: Activation of human wild-type CFTR stably expressed in rat FRT cells assessed as increase in apical membrane chloride current incubated for 20 mins by patch-clamp assay; assay type: cell-based
Target sequence in this assay (P13569 whole entry): as above

COc1ccc(-c2ccnc3cc(C(=O)N4CC(NC(=O)OC(C)(C)C)C4)nn23)cc1OC
EC50 [1]: 0.7 µM

COc1ccc(-c2ccnc3cc(C(=O)N4CCN(C)CC4)nn23)cc1OC
EC50 [1]: 8.1 µM

COc1ccc(-c2ccnc3cc(C(=O)Nc4ccccc4)nn23)cc1OC
EC50 [1]: 0.065 µM | solubility thermodynamic at 1.5 h ([2]; buffer, pH 7.5, 1.5 h): 0.059 µM (≈ 0.0221 µg/mL)

COC(=O)c1ccc(CNC(=O)c2cc3nccc(-c4ccc(OC)c(OC)c4)n3n2)cc1
EC50 [1]: 0.47 µM

COc1ccc(-c2ccnc3cc(C(=O)N4CCN(C(=O)OC(C)(C)C)CC4)nn23)cc1OC
EC50 [1]: 0.27 µM

COc1ccc(-c2ccnc3cc(C(=O)N4CCN(C5CC5)CC4)nn23)cc1OC
EC50 [1]: 1.4 µM

COc1ccc(-c2ccnc3cc(C(=O)N4CCN(c5ccccc5)CC4)nn23)cc1OC
EC50 [1]: 0.84 µM

COc1ccc(-c2ccnc3cc(C(=O)N4CCN(C(C)C)CC4)nn23)cc1OC
EC50 [1]: 6 µM

COc1ccc(-c2ccnc3cc(C(=O)Nc4ccc(C(=O)O)cc4F)nn23)cc1OC
EC50 [1]: 0.042 µM | solubility thermodynamic at 1.5 h ([2]; PBS, pH 7.5): 0.341 µM (≈ 0.149 µg/mL)

COc1ccc(-c2ccnc3cc(C(=O)NCc4ccc(N5CCOCC5)cc4)nn23)cc1OC
EC50 [1]: 0.71 µM

COc1ccc(-c2ccnc3cc(C(=O)Nc4ccc(C(=O)NCCN)cc4)nn23)cc1OC
EC50 [1]: 16 µM

COc1ccc(-c2ccnc3cc(C(=O)N4CCN(C(=O)c5ccccc5)[C@H](C)C4)nn23)cc1OC
solubility thermodynamic at 1.5 h ([2]; PBS, pH 7.5): 159 µM (≈ 77 µg/mL)

COc1ccc(-c2ccnc3cc(C(=O)Nc4ccc(N5CCOCC5)cc4)nn23)cc1OC
EC50 [1]: 0.007 µM

COc1ccc(-c2ccnc3cc(C(=O)NC4CCCCC4)nn23)cc1OC
EC50 [1]: 0.13 µM

COc1ccc(-c2ccnc3cc(C(=O)Nc4ccc(C(=O)N5CCN(C(=O)OC(C)(C)C)CC5)cc4)nn23)cc1OC
EC50 [1]: 0.017 µM

COc1ccc(-c2ccnc3cc(C(=O)Nc4ccc(C(=O)N5CCN(C)CC5)cc4)nn23)cc1OC.Cl
EC50 [1]: 0.29 µM | solubility thermodynamic at 1.5 h ([2]; PBS, pH 7.5): 237 µM

COc1ccc(-c2ccnc3cc(C(=O)N4CCN(C(=O)c5ccccc5)CC4)nn23)cc1OC
EC50 [1]: 0.11 µM | solubility thermodynamic at 1.5 h ([2]; PBS, pH 7.5): 10.1 µM (≈ 4.74 µg/mL)

O=c1ccn(C2O[C@H](COP(=O)(O)OP(=O)(O)OP(=O)(O)OP(=O)(O)OC[C@H]3O[C@@H](n4ccc(=O)[nH]c4=O)[C@H](O)[C@@H]3O)[C@@H](O)[C@H]2O)c(=O)[nH]1 (some centres undefined)
Activity (Mus musculus [3]): Active | Activity (Mus musculus [4]): Active | Activity (Mus musculus [5]): Active | Activity (Mus musculus [6]): Active | Activity (Mus musculus [7]): Active | Activity (Mus musculus [8]): Active | Activity (Mus musculus [9]): Active

COc1ccc(-c2ccnc3cc(C(=O)Nc4ccc(OCCN5CCOCC5)cc4)nn23)cc1OC
EC50 [1]: 0.006 µM

COc1ccc(-c2ccnc3cc(C(=O)N4CC[C@@H](NC(=O)OC(C)(C)C)C4)nn23)cc1OC
EC50 [1]: 0.37 µM

COc1ccc(-c2ccnc3cc(C(=O)N4CCN(C(=O)c5ccccc5)C(C)(C)C4)nn23)cc1OC
EC50 [1]: 0.2 µM | solubility thermodynamic at 1.5 h ([2]; PBS, pH 7.5): 1.82 µM (≈ 0.907 µg/mL)

COc1ccc(-c2ccnc3cc(C(=O)N[C@H]4CC[C@H](C(=O)OC)CC4)nn23)cc1OC
solubility thermodynamic at 1.5 h ([2]; PBS, pH 7.5): 1.39 µM (≈ 0.611 µg/mL)

COC(=O)C12CC(NC(=O)c3cc4nccc(-c5ccc(OC)c(OC)c5)n4n3)(C1)C2
EC50 [1]: 0.31 µM | solubility thermodynamic at 1.5 h ([2]; PBS, pH 7.5): 1.42 µM (≈ 0.599 µg/mL)

COc1ccc(-c2ccnc3cc(C(=O)Nc4ccc(C(=O)O)cc4)nn23)cc1OC
EC50 [1]: 0.31 µM | solubility thermodynamic at 1.5 h ([2]; PBS, pH 7.5): 5.21 µM (≈ 2.18 µg/mL)

COC(=O)c1ccc(NC(=O)c2cc3nccc(-c4ccc(OC)c(OC)c4)n3n2)c(Cl)c1
EC50 [1]: 2.7 µM

C=C[C@@]1(C)CC(=O)[C@]2(O)[C@@]3(C)[C@@H](O)CCC(C)(C)[C@@H]3[C@H](O)[C@H](OC(C)=O)[C@@]2(C)O1
Activity [10]: Active | Activity [11]: Active

COC(=O)c1ccc(NC(=O)c2cc3nccc(-c4ccc(OC)c(OC)c4)n3n2)cc1
EC50 [1]: 0.014 µM

COc1ccc(-c2ccnc3cc(C(=O)N4CCN(C(=O)C5CC5)CC4)nn23)cc1OC
EC50 [1]: 1.7 µM

COc1ccc(-c2ccnc3cc(C(=O)N[C@H]4CC[C@@H](C(=O)OC)CC4)nn23)cc1OC
solubility thermodynamic at 1.5 h ([2]; PBS, pH 7.5): 7.55 µM (≈ 3.31 µg/mL)

COc1ccc(-c2ccnc3cc(C(=O)N4CCN(Cc5ccccc5)CC4)nn23)cc1OC
EC50 [1]: 0.73 µM

CCOc1ccc(NC(=O)c2cc3nccc(-c4ccc(OC)c(OC)c4)n3n2)cc1
Activity (Mus musculus [12]): Active | Activity (Mus musculus [13]): Dose-Dependent Effect | EC50 [14]: 0.342 µM | EC50 [1]: 0.018 µM

COc1ccc(-c2ccnc3cc(C(=O)N4CCNCC4)nn23)cc1OC
EC50 [1]: 17 µM
